The test system of one series is Hepatitis C virus. In words: Antiviral activity against Hepatitis C virus subtype 1b Con1 infected in human Huh7 cells assessed as inhibition of HCV replicon-encoded Renilla luciferase reporter activity after 72 hrs by HCV replicon assay. The settings on record: Con1, Huh-7, 72 h. The class given is functional, organism-based, Hepacivirus hominis. The essentials:
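Huh7 cells stably carrying a bicistronic subgenomic genotype 1b (Con1) replicon with Renilla luciferase reporter, seeded at 2 × 10⁴ cells/well the day before. Four-fold serial dilutions in growth medium, no-drug controls on each plate; 3 days at 37 °C, 5% CO₂. Luciferase reagent 20 min, then luminescence (RLU) read; EC₅₀ derived.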

Series [1] is described as follows: Cytotoxicity against human HuH7 cells after 3 days. The class given is cell-based, Huh-7. The essentials:
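Huh7 replicon cells seeded at 2 × 10⁴ per well one day before dosing. Four-fold serial dilutions in growth medium, no-drug controls on each plate. Incubated 3 days at 37 °C, 5% CO₂. Viability read by CellTiter-Glo luminescence after 20 min with reagent.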

In the case of `COc1nc(N)nc2c1ncn2[C@@H]1O[C@H](COP(=O)(N[C@@H](CC(C)C)C(=O)OCc2ccccc2)N[C@@H](CC(C)C)C(=O)OCc2ccccc2)[C@@H](O)[C@@]1(C)O` (mixture of isomers), in the series on Hepatitis C virus, the EC50 worked out at 0.38 µM and the EC90 came out at 1.31 µM. Moreover, half-maximal cytotoxicity in series [1] (CC50 at 72 h) was put at 39 µM.
For the compound `COc1nc(N)nc2c1ncn2[C@@H]1O[C@H](COP(=O)(N[C@@H](Cc2ccccc2)C(=O)OCC(C)(C)C)N[C@@H](Cc2ccccc2)C(=O)OCC(C)(C)C)[C@@H](O)[C@@]1(C)O` (mixture of isomers), in the series with Hepatitis C virus, the EC50 was found to be 0.05 µM and the 90% effect concentration (EC90) turned out to be 0.21 µM. Further, half-maximal cytotoxicity in series [1] (CC50 at 72 h) was put at 24 µM.
On the same counts, the results for `COc1nc(N)nc2c1ncn2[C@@H]1O[C@H](COP(=O)(N[C@@H](CCSC)C(=O)OCc2ccccc2)N[C@@H](CCSC)C(=O)OCc2ccccc2)[C@@H](O)[C@@]1(C)O` (mixture of isomers) are 0.25 µM, 0.77 µM and > 100 µM.
In the case of `COc1nc(N)nc2c1ncn2[C@@H]1O[C@H](CO)[C@@H](O)[C@@]1(C)O` [BETA-2'-C-METHYL-6-O-METHYL GUANOSINE], in the series with Hepatitis C virus, the EC50 stood at 4.4 µM and the EC90 worked out at 19.4 µM. For the same compound, the CC50 at 72 h in series [1] was > 100 µM.
Consider `COc1nc(N)nc2c1ncn2[C@@H]1O[C@H](COP(=O)(N[C@@H](CC(C)C)C(=O)OC2CCCCC2)N[C@@H](CC(C)C)C(=O)OC2CCCCC2)[C@@H](O)[C@@]1(C)O` (mixture of isomers), for which, in the series on Hepatitis C virus, the EC50 was 0.45 µM and the 90% effect concentration (EC90) was 2 µM. In series [1], this compound gave a CC50 at 72 h of 20 µM.
Consider `COC(=O)[C@H](Cc1ccc(OC(C)(C)C)cc1)NP(=O)(N[C@@H](Cc1ccc(OC(C)(C)C)cc1)C(=O)OC)OC[C@H]1O[C@@H](n2cnc3c(OC)nc(N)nc32)[C@](C)(O)[C@@H]1O` (mixture of isomers), for which, in the series on Hepatitis C virus, the EC50 is 0.11 µM and the EC90 turned out to be 0.5 µM. The compound further displayed a half-maximal cytotoxic concentration (CC50) at 72 h in series [1] of 89 µM.
In the case of `COc1nc(N)nc2c1ncn2[C@@H]1O[C@H](COP(=O)(N[C@@H](C)C(=O)OC2CCCCO2)N[C@@H](C)C(=O)OC2CCCCO2)[C@@H](O)[C@@]1(C)O` (mixture of isomers), in the series with Hepatitis C virus, the EC50 was 13.3 µM and the concentration for an effect of 90% (EC90) stood at 29.3 µM. Besides, the half-maximal cytotoxic concentration (CC50) at 72 h in series [1] was > 100 µM.
For `CCN(CC)P(=O)(N[C@@H](C)C(=O)OCC(C)(C)C)OC[C@H]1O[C@@H](n2cnc3c(OC)nc(N)nc32)[C@](C)(O)[C@@H]1O` (mixture of isomers), in the series with Hepatitis C virus, the concentration giving a half-maximal response (EC50) is 3.7 µM and the EC90 was > 10 µM. Also, in series [1], the cytotoxic concentration (CC50) at 72 h was > 100 µM.
`COC(=O)[C@H](C)NP(=O)(N[C@@H](C)C(=O)OC)OC[C@H]1O[C@@H](n2cnc3c(OC)nc(N)nc32)[C@](C)(O)[C@@H]1O` (mixture of isomers): in the series with Hepatitis C virus, the concentration giving a half-maximal response (EC50) was determined as 5.9 µM and the EC90 was > 10 µM. The half-maximal cytotoxic concentration (CC50) at 72 h in series [1] was > 100 µM.
In the case of `COc1nc(N)nc2c1ncn2[C@@H]1O[C@H](COP(=O)(N[C@@H](CC(C)C)C(=O)OCC(C)(C)C)N[C@@H](CC(C)C)C(=O)OCC(C)(C)C)[C@@H](O)[C@@]1(C)O` (mixture of isomers), in the series with Hepatitis C virus, the EC50 was 0.47 µM and the EC90 is 2.4 µM. The compound also gave a CC50 at 72 h in series [1] of 27 µM.
With `C[C@@]1(O)[C@H](O)[C@@H](CO)O[C@H]1n1cnc2c(=O)[nH]c(N)nc21` [2'-B-METHYL-GUANOSINE], in the series on Hepatitis C virus, the EC50 was determined as 2.2 µM and the 90% effect concentration (EC90) was 8.3 µM. In addition, the CC50 at 72 h in series [1] is > 100 µM.
Regarding `COc1nc(N)nc2c1ncn2[C@@H]1O[C@H](COP(=O)(N[C@H](C(=O)N[C@@H](C)C(=O)OCC(C)(C)C)C(C)C)N[C@H](C(=O)N[C@@H](C)C(=O)OCC(C)(C)C)C(C)C)[C@@H](O)[C@@]1(C)O` (mixture of isomers), in the series on Hepatitis C virus, the concentration giving a half-maximal response (EC50) worked out at 0.54 µM and the EC90 worked out at 2.4 µM. The half-maximal cytotoxic concentration (CC50) at 72 h in series [1] is > 100 µM.
Regarding `COc1nc(N)nc2c1ncn2[C@@H]1O[C@H](COP(=O)(N[C@@H](C)C(=O)OC(C)C)N[C@@H](C)C(=O)OC(C)C)[C@@H](O)[C@@]1(C)O` (mixture of isomers), in the series with Hepatitis C virus, the EC50 amounted to 0.49 µM and the EC90 turned out to be 2.1 µM. Also, in series [1], the CC50 at 72 h was > 100 µM.

Source of the values: ChEMBL document CHEMBL2150978, “Phosphorodiamidates as a promising new phosphate prodrug motif for antiviral drug discovery: application to anti-HCV agents” (J Med Chem, 2011).
